This note sets out measurements from ChEMBL document CHEMBL1156535, “Thiocarbamates as non-nucleoside HIV-1 reverse transcriptase inhibitors. Part 1: Parallel synthesis, molecular modelling and structure-activity relationship studies on O-[2-(hetero)arylethyl]-N-phenylthiocarbamates” (Bioorg Med Chem, 2008).

Active and inactive are the calls of the source. The calls are words filed in the database; no cut-off is given here.

The test system of series [1] is Human immunodeficiency virus 1. Kind of series: Antiretroviral activity against HIV1 in human MT4 cells assessed as reduction in virus-induced cytopathogenicity by MTT assay. The class given is functional, organism-based. Particulars: Human immunodeficiency virus 1, MT4. In short, it runs like this: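 MT-4 cells infected with HIV-1; MTT read-out of viability; EC50 taken as concentration giving 50% protection from virus-induced cytopathogenicity. Mean of three separate experiments, variation among triplicates under 10%.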
On the technique in general: Damage to the host cells serves as the signal in cytopathic effect assays.

Series [2] in a line: Cytotoxicity against human MT4 cells by MTT assay. The class given is cell-based. In short, it runs like this: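 Mock-infected MT-4 cells; viability by MTT method; CC50 taken as concentration reducing viability by 50%. Mean of three separate experiments, variation among triplicates under 10%.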
The nature of series [3]: Selectivity index, ratio of CC50 for human MT4 cells to EC50 for HIV1. The class given is toxicity, cell-based. Particulars: read-out: Ratio CC50/EC50.
The test system of series [4] is Human immunodeficiency virus 1. In words: Antiviral activity against HIV1 in human C8166 cells assessed as reduction of p24 antigen level. Format: functional, organism-based. Particulars: Human immunodeficiency virus 1, C8166. The procedure, abridged: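 C8166 cultures infected with HIV-1; p24 antigen levels measured; EC90 taken as dose lowering p24 by 90%.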
In series [5] the test system is HIV-1 K103N/Y181C mutant (Human immunodeficiency virus 1). Kind of series: Antiviral activity against HIV1 with reverse transcriptase K103N/Y181C mutation in human MT4 cells assessed as reduction of virus-induced cytopathogenicity by MTT assay. The following applies: for EC50: Human immunodeficiency virus 1, MT4.
The subject of series [6] is HIV-1 Y181C mutant (Human immunodeficiency virus 1). Kind of series: Antiviral activity against HIV1 with reverse transcriptase Y181C mutation in human MT4 cells assessed as reduction of virus-induced cytopathogenicity by MTT assay. The following applies: Human immunodeficiency virus 1, MT4.

In general, EC50 refers to the midpoint of the concentration-response curve. What is called CC50 is the concentration at which the toxic effect on the cells reaches its halfway point. Low values mean greater toxicity to the cells, high ones lower toxicity to the cells. In the case of `S=C(Nc1cccc(Cl)c1)OCCc1ccccn1`, in series [1], the EC50 is 1.4 µM. The same molecule yielded a CC50 in series [2] of 47 µM. In addition, in series [3], the selectivity ratio was 34.
Broadly, the EC90 is the concentration needed for an effect of 90%. Consider `O=[N+]([O-])c1ccc(NC(=S)OCCc2ccccn2)cc1`, for which the EC50 in series [1] stood at 0.7 µM. The molecule further returned a CC50 in series [2] greater than 100 µM. The EC90 in series [4] was 0.8 µM. The selectivity ratio in series [3] is greater than 143.
Take `S=C(Nc1ccccc1)OCCc1ccccn1`: in series [1], the EC50 came to 7.4 µM. The molecule also returned a CC50 in series [2] greater than 100 µM. Also, the selectivity ratio in series [3] was greater than 14.
Take `S=C(Nc1ccc(Br)cc1)OCCc1ccccn1`: the results for the EC50 in series [1] and in series [6] were 0.2 µM and 20 µM, respectively. Also, in series [5], the outcome was inactive. In series [2], this molecule came in with a CC50 of 37 µM. Moreover, in series [3], the selectivity ratio was found to be 185.
For the molecule `COc1ccc(NC(=S)OCCc2ccccc2)cc1`, the EC50 in series [1] came to 17 µM. Further, in series [3], the selectivity ratio worked out at 2.1.
`Fc1ccc(F)c(NC(=S)OCCc2ccccn2)c1`: the EC50 in series [1] came out at 9 µM. In addition, the CC50 in series [2] was greater than 100 µM. For the same molecule, in series [3], the selectivity ratio was greater than 11.
Consider `CN(C)c1ccc(NC(=S)OCCc2ccccn2)cc1`, for which, in series [1], the EC50 is greater than 60 µM. The same molecule had a CC50 in series [2] of 60 µM. Further, the selectivity ratio in series [3] was less than 1.
Turning to `O=[N+]([O-])c1cccc(NC(=S)OCCc2ccccn2)c1`, the concentration for a half-maximal effect (EC50) in series [1] amounted to 1.6 µM; in series [5] it was 91 µM; in series [6], 87 µM. The midpoint of cytotoxicity in series [2], the CC50, lay at 100 µM. Besides, in series [3], the selectivity ratio stood at 63.
On to `Cc1ccccc1NC(=S)OCCc1ccccn1`, for which the concentration giving a half-maximal response (EC50) in series [1] was determined as 69 µM. In series [2], this molecule displayed a CC50 greater than 100 µM. Further, in series [3], the selectivity ratio is greater than 1.4.
For the molecule `CC(=O)c1ccc(NC(=S)OCCc2ccccn2)cc1`, the EC50 in series [1] is greater than 100 µM. Also, in series [2], the CC50 is no less than 100 µM.
Turning to `Cc1ccc(NC(=S)OCCc2ccncc2)cc1`, the concentration for a half-maximal effect (EC50) in series [1] came out at 63 µM. In addition, the CC50 in series [2] was greater than 100 µM. Also, in series [3], the selectivity ratio was greater than 1.6.
Take `S=C(NCCc1ccccn1)Nc1ccc(Br)cn1` [TROVIRDINE]: the EC90 in series [4] was determined as 0.015 µM. Also, the selectivity ratio in series [3] is 3000.
For the molecule `S=C(Nc1ccc(Cl)c(Cl)c1)OCCc1ccccn1`, the EC50 in series [1] was 0.2 µM. In series [2], this molecule returned a CC50 of 40 µM. The selectivity ratio in series [3] was determined as 200.
Turning to `S=C(Nc1ccccc1)OCCc1ccccc1`, in series [1], the concentration giving a half-maximal response (EC50) came out at 6 µM. Also, the selectivity ratio in series [3] was found to be 17.
In the case of `Cc1ccc(NC(=S)OCCc2ccccn2)cc1Cl`, the EC50 in series [1] was determined as 0.7 µM. Besides, the CC50 in series [2] came out at 59 µM. Moreover, the selectivity ratio in series [3] was determined as 84.
The matching figures for `Fc1cccc(NC(=S)OCCc2ccccn2)c1`: 1.1 µM, no less than 100 µM and no less than 91.
The matching figures for `Cc1ccc(NC(=S)OCCc2ccccc2)cc1`: 4.3 µM, greater than 100 µM and greater than 23.
The corresponding values for `Cc1cccc(NC(=S)OCCc2ccccn2)c1` are 7.7 µM, greater than 100 µM and greater than 13.
Consider `S=C(Nc1ccc(Cl)cc1)OCCc1ccccc1`, for which, in series [1], the EC50 turned out to be 0.5 µM. The molecule further returned a CC50 in series [2] greater than 100 µM. Further, in series [3], the selectivity ratio was greater than 200.
As for `FC(F)(F)c1cc(NC(=S)OCCc2ccccn2)ccc1Cl`, the EC50 in series [1] came to 5.5 µM. In series [2], this molecule returned a CC50 of 42 µM. In series [3], the selectivity ratio is 7.6.
As to `FC(F)(F)c1ccc(NC(=S)OCCc2ccccn2)cc1`, in series [1], the EC50 is 13 µM. In series [2], this molecule came in with a CC50 of 50 µM. Also, the selectivity ratio in series [3] came out at 3.8.
The matching figures for `O=[N+]([O-])c1cc(NC(=S)OCCc2ccccn2)ccc1Cl`: 0.1 µM, 41 µM and 410.
The corresponding values for `S=C(Nc1ccc(I)cc1)OCCc1ccccn1` are 0.5 µM, 34 µM and 68.
The matching figures for `S=C(Nc1ccccc1)OCCc1cccs1`: 14 µM, greater than 100 µM and greater than 7.1.
On to `Fc1ccc(NC(=S)OCCc2ccccn2)cc1`, for which, in series [1], the EC50 stood at 1.2 µM. Also, in series [2], the CC50 was greater than 100 µM. Also, the selectivity ratio in series [3] was greater than 83.
The matching figures for `CCc1ccc(NC(=S)OCCc2ccccn2)cc1`: 10 µM, 44 µM and 4.4.
In the case of `O=[N+]([O-])c1ccc(NC(=S)OCCc2ccncc2)cc1`, in series [1], the EC50 is greater than 100 µM. The CC50 in series [2] is greater than 100 µM.
`Cc1ccc(NC(=S)OCCc2ccccn2)cc1`: the EC50 in series [1] came out at 1.7 µM. For the same molecule, in series [2], the midpoint of cytotoxicity, the CC50, lay at 75 µM. Moreover, the selectivity ratio in series [3] is 44.
The matching figures for `COc1ccc(NC(=S)OCCc2ccncc2)cc1`: greater than 59 µM, 59 µM and less than 1.
The corresponding values for `COc1ccc(NC(=S)OCCc2ccccn2)cc1` are 5.6 µM, 48 µM and 8.6.
As to `N#Cc1ccc(NC(=S)OCCc2ccccn2)cc1`, the 50% effective concentration (EC50) in series [1] is 0.2 µM. Moreover, in series [2], half-maximal cytotoxicity (CC50) was put at 45 µM. Also, the selectivity ratio in series [3] is 225.
Take `O=C1Nc2ccc(Cl)cc2[C@@](C#CC2CC2)(C(F)(F)F)O1` [EFAVIRENZ]: the results for the half-maximal effective concentration (EC50) in series [5] and in series [6] were 0.04 µM and 0.01 µM, respectively.
Regarding `S=C(Nc1ccc(Cl)cc1)OCCc1ccccn1`, the concentration giving a half-maximal response (EC50) in series [1] was 0.1 µM. Moreover, it took 52 µM to reach half-maximal cytotoxicity in series [2] (CC50). The selectivity ratio in series [3] was found to be 520.
The matching figures for `Fc1cccc(F)c1NC(=S)OCCc1ccccn1`: 38 µM, greater than 100 µM and greater than 2.6.
The matching figures for `S=C(Nc1ccc(Cl)cc1Cl)OCCc1ccccn1`: 2.9 µM, greater than 100 µM and greater than 34.
The matching figures for `O=[N+]([O-])c1ccc(NC(=S)OCCc2ccccc2)cc1`: 0.9 µM, greater than 100 µM and greater than 111.
Take `Fc1cc(F)cc(NC(=S)OCCc2ccccn2)c1`: the EC50 in series [1] worked out at 9 µM. Moreover, the CC50 in series [2] is greater than 100 µM. Moreover, the selectivity ratio in series [3] was greater than 11.
In the case of `CC(C)c1ccc(NC(=S)OCCc2ccccn2)cc1`, in series [1], the EC50 was greater than 45 µM. Moreover, the half-maximal cytotoxic concentration (CC50) in series [2] came out at 45 µM. Besides, in series [3], the selectivity ratio is less than 1.
The matching figures for `S=C(Nc1ccccc1Cl)OCCc1ccccn1`: 43 µM, greater than 100 µM and greater than 2.3.
The corresponding values for `S=C(Nc1ccc(Cl)cc1)OCCc1ccncc1` are greater than 70 µM, 70 µM and less than 1.
